Measurements taken from publication PMC2659690 (Molecular Pharmaceutics, 2008).
Where a SMILES comes first, the peptide text is derived from it. [ ]: non-standard residue; d: D form. Sar = CNCC(=O)O

Columns and labels:
[1] = system: AsPC-1 cell homogenates; assay: Enzymatic stability in AsPC-1 cell homogenate; type: in vitro ADME, human; conditions: 500 μg/mL protein, 37 °C, mean ± SD, n = 3
[2] = Stability in human plasma; type: in vitro ADME; conditions: undiluted human plasma, 37 °C; mean ± SD, n = 3
[3] = target: T1, thymidine phosphorylase (Homo sapiens, UniProt P19971); assay: Resistance to metabolism by thymidine phosphorylase; type: in vitro ADME; conditions: 200 μM substrate, TP 2.0 ng/μL, phosphate buffer pH 7.0, 37 °C; mean ± SD, n = 3
T1 sequence (P19971 11-482): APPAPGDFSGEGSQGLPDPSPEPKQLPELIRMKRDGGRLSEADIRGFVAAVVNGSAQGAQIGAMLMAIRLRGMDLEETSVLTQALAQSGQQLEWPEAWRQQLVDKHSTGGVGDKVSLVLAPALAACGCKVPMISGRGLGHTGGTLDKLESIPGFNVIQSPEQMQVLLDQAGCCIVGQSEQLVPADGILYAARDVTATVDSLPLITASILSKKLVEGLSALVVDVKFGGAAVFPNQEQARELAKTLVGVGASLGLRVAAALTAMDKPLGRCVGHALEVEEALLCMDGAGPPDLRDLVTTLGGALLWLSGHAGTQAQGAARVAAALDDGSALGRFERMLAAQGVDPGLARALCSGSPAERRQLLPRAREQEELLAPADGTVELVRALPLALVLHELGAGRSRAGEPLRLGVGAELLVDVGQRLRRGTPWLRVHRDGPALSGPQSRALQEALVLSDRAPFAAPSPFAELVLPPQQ

[4] = system: Caco-2 cell homogenates; assay: Enzymatic stability in Caco-2 cell homogenate; type: in vitro ADME, human; conditions: 500 μg/mL protein, 37 °C, mean ± SD, n = 3
[5] = target: T2, PEPT1 (Homo sapiens, UniProt P46059); assay: [3H]Gly-Sar uptake inhibition in AsPC-1 cells; type: cell-based; conditions: read-out: IC50 [3H]Gly-Sar uptake inhibition AsPC-1; AsPC-1 cells, 10 μmol/L Gly-Sar, 30 min; mean ± SD, n = 3
T2 sequence (P46059 1-708): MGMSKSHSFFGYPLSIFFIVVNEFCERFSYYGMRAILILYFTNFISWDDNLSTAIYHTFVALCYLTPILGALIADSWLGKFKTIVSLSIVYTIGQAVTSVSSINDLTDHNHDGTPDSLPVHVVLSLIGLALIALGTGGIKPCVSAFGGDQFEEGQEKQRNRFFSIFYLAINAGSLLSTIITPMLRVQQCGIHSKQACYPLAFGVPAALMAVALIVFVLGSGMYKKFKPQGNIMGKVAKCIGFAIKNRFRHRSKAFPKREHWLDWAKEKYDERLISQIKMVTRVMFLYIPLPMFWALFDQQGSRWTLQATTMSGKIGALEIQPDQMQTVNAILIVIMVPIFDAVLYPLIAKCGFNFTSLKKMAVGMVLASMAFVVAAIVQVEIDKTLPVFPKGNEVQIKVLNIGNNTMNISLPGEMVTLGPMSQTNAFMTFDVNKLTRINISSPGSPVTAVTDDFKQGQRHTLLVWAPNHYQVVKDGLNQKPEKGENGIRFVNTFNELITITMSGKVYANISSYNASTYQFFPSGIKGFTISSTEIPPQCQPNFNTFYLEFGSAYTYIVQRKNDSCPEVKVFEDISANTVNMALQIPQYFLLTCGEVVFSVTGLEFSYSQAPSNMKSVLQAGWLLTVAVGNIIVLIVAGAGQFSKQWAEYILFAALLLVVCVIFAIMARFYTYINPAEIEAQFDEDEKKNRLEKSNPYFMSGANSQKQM

[6] = Chemical stability; type: physicochemical; conditions: pH 7.4 phosphate buffer, 37 °C; mean ± SD, n = 3
[7] = system: Capan-2 cell homogenates; assay: Enzymatic stability in Capan-2 cell homogenate; type: in vitro ADME, human; conditions: 500 μg/mL protein, 37 °C, mean ± SD, n = 3
[8] = target: T2, PEPT1; assay: [3H]Gly-Sar uptake inhibition in Caco-2 cells; type: cell-based; conditions: read-out: IC50 [3H]Gly-Sar uptake inhibition Caco-2; Caco-2 cells, 10 μmol/L Gly-Sar, 30 min; mean ± SD, n = 3
[9] = target: T2, PEPT1; assay: [3H]Gly-Sar uptake inhibition in Capan-2 cells; type: cell-based; conditions: read-out: IC50 [3H]Gly-Sar uptake inhibition Capan-2; Capan-2 cells, 10 μmol/L Gly-Sar, 30 min; mean ± SD, n = 3
[10] = system: Capan-2 cell monolayers; assay: Apical-to-basolateral permeability across Capan-2 monolayers; type: in vitro ADME, human; conditions: 1 mM verapamil (efflux pump inhibitor); data not shown
[11] = system: Capan-2 cells; assay: Cell proliferation; type: cell-based; conditions: Homo sapiens, Capan-2, pH 6, read-out: GI50 Capan-2
Method in brief: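 Capan-2 cells (passages 50-54) in antibiotic-free RPMI-1640 plus 10% FBS were plated at 125,000 per well and allowed 24 h to attach. After a rinse with pH 6.0 uptake buffer, they received test compound in the same buffer (twofold series, 4 to 0.25 mmol/L; buffer-only wells as 100% viability) for 4 h at 37 °C. Two washes and 24 h recovery in medium followed.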

Compound	t1/2 cell homogenates AsPC-1 [1]	t1/2 human plasma [2]	t1/2 in the presence of thymidine phosphorylase [3]	t1/2 cell homogenates Caco-2 [4]	IC50 [5]	t1/2 buffer pH 7.4 [6]	t1/2 cell homogenates Capan-2 [7]	IC50 [8]	IC50 [9]	effect of verapamil on permeability in Capan-2 cells [10]	GI50 [11]
CC(C)C[C@H](N)C(=O)NCC(=O)OC[C@H]1O[C@@H](n2cc(F)c(=O)[nH]c2=O)C[C@@H]1O [5′-L-leucyl-L-glycyl-floxuridine, 5′-L-Leucyl-L-glycyl-floxuridine]	3.6 ± 0.8 min	6.7 ± 0.3 min	138 ± 11 min	4.1 ± 0.1 min	510 ± 30 µM	23.2 ± 4.1 min	3.9 ± 1.1 min	3800 ± 600 µM	340 ± 10 µM	–	–
N[C@@H](Cc1ccccc1)C(=O)NCC(=O)OC[C@H]1O[C@@H](n2cc(F)c(=O)[nH]c2=O)C[C@@H]1O [5′-L-phenylalanyl-L-glycyl-floxuridine, 5′-L-Phenylalanyl-L-glycyl-floxuridine]	10.2 ± 0.3 min	9.7 ± 0.8 min	119 ± 30 min	6.3 ± 0.6 min	880 ± 220 µM	132.1 ± 10.2 min	4.3 ± 0.9 min	780 ± 560 µM	790 ± 20 µM	–	–
N[C@@H](Cc1ccccc1)C(=O)N[C@@H](Cc1ccc(O)cc1)C(=O)OC[C@H]1O[C@@H](n2cc(F)c(=O)[nH]c2=O)C[C@@H]1O [5′-L-phenylalanyl-L-tyrosyl-floxuridine, 5′-L-Phenylalanyl-L-tyrosyl-floxuridine]	59.7 ± 1.4 min	80.6 ± 3.7 min	>500 min	103.8 ± 55.5 min	610 ± 180 µM	233.9 ± 6.6 min	42.8 ± 0.0 min	660 ± 250 µM	1200 ± 160 µM	not affected	–
CN(CC(=O)O)C(=O)CN [glycylsarcosine (Gly-Sar), glycylsarcosine] (H-Gly-[Sar]-OH)	–	–	–	–	–	–	–	–	–	–	25700 ± 8100 µM
CC(C)C[C@H](N)C(=O)OC[C@H]1O[C@@H](n2cc(F)c(=O)[nH]c2=O)C[C@@H]1O [5′-L-leucyl-floxuridine]	2.0 ± 0.1 min	82.4 ± 8.7 min	–	3.2 ± 0.2 min	2600 ± 160 µM	83.2 ± 1.7 min	4.7 ± 2.1 min	3510 ± 110 µM	1450 ± 70 µM	–	–
N[C@@H](Cc1ccccc1)C(=O)OC[C@H]1O[C@@H](n2cc(F)c(=O)[nH]c2=O)C[C@@H]1O [5′-L-phenylalanyl-floxuridine]	11.8 ± 1.7 min	62.8 ± 0.8 min	>500 min	11.1 ± 9.9 min	1970 ± 90 µM	187.0 ± 19.0 min	3.0 ± 0.1 min	1990 ± 820 µM	3710 ± 2130 µM	–	–
CC[C@H](C)[C@H](N)C(=O)NCC(=O)OC[C@H]1O[C@@H](n2cc(F)c(=O)[nH]c2=O)C[C@@H]1O [5′-L-isoleucyl-L-glycyl-floxuridine, 5′-L-Isoleucyl-L-glycyl-floxuridine]	25.1 ± 5.8 min	9.5 ± 0.5 min	223 ± 54 min	20.5 ± 1.1 min	290 µM	33.5 ± 2.4 min	18.7 ± 1.4 min	390 ± 10 µM	440 ± 20 µM	–	–
5′-L-Valyl-L-phenylalanyl-floxuridine	51.6 ± 4.2 min	76.0 ± 14.1 min	>500 min	57.6 ± 9.3 min	1030 ± 80 µM	104.7 ± 7.0 min	56.2 ± 12.8 min	2880 ± 10 µM	460 ± 20 µM	–	–
CC(C)[C@H](N)C(=O)OC[C@H]1O[C@@H](n2cc(F)c(=O)[nH]c2=O)C[C@@H]1O [5′-L-valyl-floxuridine]	18.7 ± 6.7 min	131.5 ± 54.1 min	–	9.4 ± 0.5 min	2910 ± 380 µM	304.0 ± 33.3 min	5.2 ± 2.4 min	1880 ± 180 µM	2410 ± 280 µM	–	–
NCC(=O)N1CCC[C@H]1C(=O)O [glycylproline (Gly-Pro), glycylproline] (H-Gly-Pro-OH)	–	–	–	–	–	–	–	–	–	–	29500 ± 6500 µM
CC[C@H](C)[C@H](N)C(=O)OC[C@H]1O[C@@H](n2cc(F)c(=O)[nH]c2=O)C[C@@H]1O [5′-L-isoleucyl-floxuridine]	198.0 ± 70.2 min	271.4 ± 3.2 min	>500 min	192.3 ± 31.8 min	4120 ± 1750 µM	1194.5 ± 660.6 min	139.9 ± 15.3 min	720 ± 30 µM	2380 ± 120 µM	–	–
NCC(=O)OC[C@H]1O[C@@H](n2cc(F)c(=O)[nH]c2=O)C[C@@H]1O [5′-L-glycyl-floxuridine]	27.6 ± 5.8 min	72.1 ± 15.0 min	250 ± 54 min	24.1 ± 2.0 min	2710 ± 530 µM	85.5 ± 3.2 min	49.7 ± 5.6 min	2280 ± 590 µM	2790 ± 80 µM	–	–
